{"source": "ChEMBL document CHEMBL4118269", "about": "(J Med Chem, 2018)", "key": {"in vitro [1]": {"assay": "in vitro", "settings": "Sprague-Dawley, rat, liver microsomes"}, "[2]": {"assay": "Half life in CD-1 mouse liver microsomes at 1 uM preincubated for 5 mins followed by NADPH addition measured up to 45 mins by LC-MS/MS analysis", "format": "ADME, microsome", "settings": "0.75 h", "procedure,_shortened": "(§1)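 Pooled liver microsomes (0.5 mg/mL; male CD-1 mouse, male Sprague Dawley rat, or mixed-gender human) with 1 μM compound in 100 mM potassium phosphate pH 7.4, 3 mM MgCl2, 37 °C with shaking. 5 min preincubation, then 1 mM NADPH. Aliquots at 0, 3, 7, 15, 25, 45 min quenched in cold CH3CN with carbamazepine internal standard, then LC/MS/MS. Triplicate; T1/2 = ln2/k from the slope of ln % remaining versus time.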"}, "in vitro [3]": {"assay": "in vitro", "settings": "Sprague-Dawley, rat, liver microsomes", "remark": "listed apart in the source"}, "[4]": {"assay": "Half life in human liver microsomes at 1 uM preincubated for 5 mins followed by NADPH addition measured up to 45 mins by LC-MS/MS analysis", "format": "ADME, microsome", "settings": "0.75 h", "procedure,_shortened": "as §1"}, "in vitro [5]": {"assay": "in vitro", "settings": "human, liver microsomes"}, "in vitro [6]": {"assay": "in vitro", "settings": "CD-1, mouse, liver microsomes"}, "[7]": {"assay": "Lipophilicity, log P of the compound", "format": "physicochemical", "settings": "octanol/water"}, "[8]": {"target": "Lanosterol 14-alpha demethylase (Aspergillus) (UniProt B8NUK6+Q9P8R0+G4WW85)", "assay": "Inhibition of Aspergillus fumigatus CYP51 assessed as reduction in [3-3H]eburicol 14alpha-demethylation at 0.75 uM preincubated for 60 secs followed by NADPH addition measured after 60 mins by RP-HPLC analysis relative to control", "procedure,_shortened": "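E. coli-expressed, purified CYP51 (0.5 μM) with rat NADPH-P450 reductase (1.0 μM), 100 μM dilauroylphosphatidylcholine, isocitrate dehydrogenase/isocitrate NADPH regeneration, in 50 mM K phosphate pH 7.2 with 10% glycerol and 0.1% Triton X-100. [3-3H]eburicol 25 μM final, inhibitor 0.75 μM final (1.5:1:50 inhibitor:enzyme:substrate), 37 °C. Started with 100 μM NADPH, 60 min, EtOAc extraction, radio-HPLC. Percent inhibition, triplicate, mean ± SD.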"}, "in vitro [9]": {"assay": "in vitro", "settings": "CD-1, mouse, liver microsomes", "remark": "listed apart in the source"}, "in vitro [10]": {"assay": "in vitro", "settings": "human, liver microsomes", "remark": "listed apart in the source"}, "[11]": {"target": "Lanosterol 14-alpha demethylase (Candida albicans (strain SC5314 / ATCC MYA-2876) (Yeast), UniProt P10613)", "sequence (P10613 whole entry)": "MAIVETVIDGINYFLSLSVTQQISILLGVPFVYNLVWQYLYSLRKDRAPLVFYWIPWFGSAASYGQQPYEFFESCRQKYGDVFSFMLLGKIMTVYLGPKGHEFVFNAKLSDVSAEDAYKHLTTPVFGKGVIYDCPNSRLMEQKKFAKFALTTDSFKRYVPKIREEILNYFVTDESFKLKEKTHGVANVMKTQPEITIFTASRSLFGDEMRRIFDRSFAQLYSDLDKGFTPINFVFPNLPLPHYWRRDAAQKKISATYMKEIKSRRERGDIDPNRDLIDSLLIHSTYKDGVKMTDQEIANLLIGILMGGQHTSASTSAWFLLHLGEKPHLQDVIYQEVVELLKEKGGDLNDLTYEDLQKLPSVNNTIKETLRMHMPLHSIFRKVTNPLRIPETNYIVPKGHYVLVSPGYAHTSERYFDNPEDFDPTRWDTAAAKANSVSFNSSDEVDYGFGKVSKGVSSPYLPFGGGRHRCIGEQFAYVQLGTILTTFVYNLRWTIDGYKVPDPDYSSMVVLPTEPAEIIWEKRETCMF", "assay": "Inhibition of Candida albicans CYP51 assessed as reduction in [3-3H]lanosterol 14alpha-demethylation at 0.75 uM preincubated for 60 secs followed by NADPH addition measured after 60 mins by RP-HPLC analysis relative to control", "settings": "1 h", "procedure,_shortened": "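C. albicans CYP51 expressed in E. coli and purified, 0.5 μM, with 1.0 μM rat NADPH-P450 reductase, dilauroylphosphatidylcholine and isocitrate dehydrogenase/isocitrate regeneration in 50 mM potassium phosphate pH 7.2, 10% glycerol, 0.1% Triton X-100. Substrate 25 μM final; inhibitor:enzyme:substrate 1.5:1:50. 37 °C, started with 100 μM NADPH. Sterols extracted with EtOAc, radio-HPLC. Triplicate, mean ± SD.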"}, "[12]": {"assay": "Half life in Sprague-Dawley rat liver microsomes at 1 uM preincubated for 5 mins followed by NADPH addition measured up to 45 mins by LC-MS/MS analysis", "format": "ADME, microsome", "settings": "0.75 h", "procedure,_shortened": "as §1"}, "[13]": {"target": "T1, Lanosterol 14-alpha demethylase (Aspergillus, UniProt B8NUK6+G4WW85+Q9P8R0)", "T1 sequence (B8NUK6 whole entry)": "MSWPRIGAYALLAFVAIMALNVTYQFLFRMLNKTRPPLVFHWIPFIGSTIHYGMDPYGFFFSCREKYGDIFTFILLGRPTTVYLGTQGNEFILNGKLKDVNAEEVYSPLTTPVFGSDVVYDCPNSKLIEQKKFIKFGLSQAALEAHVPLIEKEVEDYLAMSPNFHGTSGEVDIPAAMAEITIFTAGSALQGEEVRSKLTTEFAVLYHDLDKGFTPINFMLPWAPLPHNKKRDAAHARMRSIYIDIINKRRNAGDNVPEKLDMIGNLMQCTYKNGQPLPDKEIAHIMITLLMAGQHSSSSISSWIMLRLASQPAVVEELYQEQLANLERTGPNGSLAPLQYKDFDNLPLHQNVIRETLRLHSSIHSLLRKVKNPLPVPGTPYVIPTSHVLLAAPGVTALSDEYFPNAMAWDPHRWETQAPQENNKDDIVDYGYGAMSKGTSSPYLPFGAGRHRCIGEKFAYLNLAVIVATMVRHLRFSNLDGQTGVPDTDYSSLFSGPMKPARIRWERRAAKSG", "T1 sequence (Q9P8R0 whole entry)": "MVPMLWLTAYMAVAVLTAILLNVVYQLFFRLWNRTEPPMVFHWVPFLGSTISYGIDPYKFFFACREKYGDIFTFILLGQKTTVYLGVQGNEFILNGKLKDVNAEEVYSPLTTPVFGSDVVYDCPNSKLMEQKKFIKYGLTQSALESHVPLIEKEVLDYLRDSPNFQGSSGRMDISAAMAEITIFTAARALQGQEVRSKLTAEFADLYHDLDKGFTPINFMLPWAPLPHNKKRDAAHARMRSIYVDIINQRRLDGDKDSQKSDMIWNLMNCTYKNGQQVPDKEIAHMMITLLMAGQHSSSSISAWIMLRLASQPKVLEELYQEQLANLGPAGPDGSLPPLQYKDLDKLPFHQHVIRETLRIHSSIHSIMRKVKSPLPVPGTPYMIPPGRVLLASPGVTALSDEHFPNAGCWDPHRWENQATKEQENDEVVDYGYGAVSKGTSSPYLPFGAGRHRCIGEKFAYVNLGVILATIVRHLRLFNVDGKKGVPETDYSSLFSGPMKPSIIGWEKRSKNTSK", "T1 sequence (G4WW85 whole entry)": "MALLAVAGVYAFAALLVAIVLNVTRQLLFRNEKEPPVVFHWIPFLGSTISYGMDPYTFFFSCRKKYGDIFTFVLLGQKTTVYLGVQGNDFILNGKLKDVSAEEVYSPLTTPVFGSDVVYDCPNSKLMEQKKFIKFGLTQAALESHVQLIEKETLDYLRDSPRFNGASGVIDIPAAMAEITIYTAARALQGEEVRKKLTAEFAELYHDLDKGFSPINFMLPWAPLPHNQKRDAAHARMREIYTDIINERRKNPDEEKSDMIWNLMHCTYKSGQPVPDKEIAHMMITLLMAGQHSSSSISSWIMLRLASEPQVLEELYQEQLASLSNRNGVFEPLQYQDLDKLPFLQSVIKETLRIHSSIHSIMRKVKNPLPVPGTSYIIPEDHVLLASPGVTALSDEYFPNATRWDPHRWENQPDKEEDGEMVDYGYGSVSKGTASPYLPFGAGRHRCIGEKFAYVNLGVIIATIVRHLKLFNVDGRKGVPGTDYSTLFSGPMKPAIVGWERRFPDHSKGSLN", "assay": "Binding affinity to Aspergillus fumigatus CYP51 by spectral titration method", "settings": "read-out: Kd(app)", "procedure,_shortened": "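Purified CYP51 at 0.5 μM in 5 cm path cuvettes, titrated from 0.2 mM DMSO stocks over 0.1–0.8 μM ligand. Type II red shift of the Soret band (417 to 424 nm) followed as ΔA (Amax−Amin) in difference spectra. Kd obtained by fitting to the quadratic tight-binding equation using total ligand and enzyme concentrations.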"}}, "data": [{"smiles": "O=C(N[C@@H](Cn1ccnc1)c1ccc(Cl)cc1Cl)c1ccc(-c2nnc(-c3cc(-c4ccccn4)ccc3F)o2)cc1", "values": [{"measurement": "CLint scaled at 0.75 h, 1 µM", "setting": "in vitro [1]", "value": 49.4, "unit": "mL/min/kg"}, {"measurement": "t1/2", "setting": "[2]", "value": 0.383, "unit": "h"}, {"measurement": "CLhep predicted at 0.75 h, 1 µM", "setting": "in vitro [3]", "value": 29, "unit": "mL/min/kg"}, {"measurement": "t1/2", "setting": "[4]", "value": 2.05, "unit": "h"}, {"measurement": "CLhep predicted at 0.75 h, 1 µM", "setting": "in vitro [5]", "value": 6.85, "unit": "mL/min/kg"}, {"measurement": "CLint scaled at 0.75 h, 1 µM", "setting": "in vitro [6]", "value": 238, "unit": "mL/min/kg"}, {"measurement": "logP", "setting": "[7]", "value": 5.49}, {"measurement": "inhibition", "setting": "[8]", "value": 24, "unit": "%"}, {"measurement": "CLhep predicted at 0.75 h, 1 µM", "setting": "in vitro [9]", "value": 65, "unit": "mL/min/kg"}, {"measurement": "CLint scaled at 0.75 h, 1 µM", "setting": "in vitro [10]", "value": 10.2, "unit": "mL/min/kg"}, {"measurement": "inhibition at 0.75 µM", "setting": "[11]", "value": 83, "unit": "%"}, {"measurement": "t1/2", "setting": "[12]", "value": 0.95, "unit": "h"}]}, {"smiles": "O=C(N[C@@H](Cn1ccnc1)c1ccc(Cl)cc1Cl)c1ccc(-c2nnc(-c3cccc(N4CCOCC4)c3)o2)cc1", "values": [{"measurement": "logP", "setting": "[7]", "value": 4.45}, {"measurement": "inhibition", "setting": "[8]", "value": 15, "unit": "%"}, {"measurement": "inhibition at 0.75 µM", "setting": "[11]", "value": 58, "unit": "%"}]}, {"smiles": "O=C(N[C@@H](Cn1ccnc1)c1ccc(Cl)cc1Cl)c1ccc(-c2nnc(-c3ccc(-c4ccccn4)cc3F)o2)cc1", "values": [{"measurement": "CLint scaled at 0.75 h, 1 µM", "setting": "in vitro [1]", "value": 51.6, "unit": "mL/min/kg"}, {"measurement": "t1/2", "setting": "[2]", "value": 2.48, "unit": "h"}, {"measurement": "CLhep predicted at 0.75 h, 1 µM", "setting": "in vitro [3]", "value": 29.7, "unit": "mL/min/kg"}, {"measurement": "t1/2", "setting": "[4]", "value": 1.38, "unit": "h"}, {"measurement": "CLhep predicted at 0.75 h, 1 µM", "setting": "in vitro [5]", "value": 8.75, "unit": "mL/min/kg"}, {"measurement": "CLint scaled at 0.75 h, 1 µM", "setting": "in vitro [6]", "value": 36.5, "unit": "mL/min/kg"}, {"measurement": "logP", "setting": "[7]", "value": 5.49}, {"measurement": "inhibition", "setting": "[8]", "value": 26, "unit": "%"}, {"measurement": "CLhep predicted at 0.75 h, 1 µM", "setting": "in vitro [9]", "value": 26, "unit": "mL/min/kg"}, {"measurement": "CLint scaled at 0.75 h, 1 µM", "setting": "in vitro [10]", "value": 15, "unit": "mL/min/kg"}, {"measurement": "inhibition at 0.75 µM", "setting": "[11]", "value": 61, "unit": "%"}, {"measurement": "t1/2", "setting": "[12]", "value": 0.9, "unit": "h"}]}, {"smiles": "O=C(N[C@@H](Cn1ccnc1)c1ccc(Cl)cc1Cl)c1ccc(-c2nnc(-c3cc(F)cc(-c4ccccn4)c3)o2)cc1", "values": [{"measurement": "CLint scaled at 0.75 h, 1 µM", "setting": "in vitro [1]", "value": 36, "unit": "mL/min/kg"}, {"measurement": "t1/2", "setting": "[2]", "value": 1.65, "unit": "h"}, {"measurement": "CLhep predicted at 0.75 h, 1 µM", "setting": "in vitro [3]", "value": 24, "unit": "mL/min/kg"}, {"measurement": "t1/2", "setting": "[4]", "value": 0.217, "unit": "h"}, {"measurement": "CLhep predicted at 0.75 h, 1 µM", "setting": "in vitro [5]", "value": 17.3, "unit": "mL/min/kg"}, {"measurement": "CLint scaled at 0.75 h, 1 µM", "setting": "in vitro [6]", "value": 55, "unit": "mL/min/kg"}, {"measurement": "logP", "setting": "[7]", "value": 5.49}, {"measurement": "inhibition", "setting": "[8]", "value": 80, "unit": "%"}, {"measurement": "CLhep predicted at 0.75 h, 1 µM", "setting": "in vitro [9]", "value": 34, "unit": "mL/min/kg"}, {"measurement": "CLint scaled at 0.75 h, 1 µM", "setting": "in vitro [10]", "value": 96.6, "unit": "mL/min/kg"}, {"measurement": "inhibition at 0.75 µM", "setting": "[11]", "value": 87, "unit": "%"}, {"measurement": "Kd", "setting": "[13]", "value": 61, "unit": "nM"}, {"measurement": "t1/2", "setting": "[12]", "value": 1.3, "unit": "h"}]}, {"smiles": "O=C(N[C@@H](Cn1ccnc1)c1ccc(Cl)cc1Cl)c1ccc(-c2nnc(-c3ccc(-c4ccccn4)cc3)o2)cc1", "values": [{"measurement": "CLint scaled at 0.75 h, 1 µM", "setting": "in vitro [1]", "value": 94, "unit": "mL/min/kg"}, {"measurement": "t1/2", "setting": "[2]", "value": 0.95, "unit": "h"}, {"measurement": "CLhep predicted at 0.75 h, 1 µM", "setting": "in vitro [3]", "value": 40, "unit": "mL/min/kg"}, {"measurement": "t1/2", "setting": "[4]", "value": 1.92, "unit": "h"}, {"measurement": "CLhep predicted at 0.75 h, 1 µM", "setting": "in vitro [5]", "value": 7.15, "unit": "mL/min/kg"}, {"measurement": "CLint scaled at 0.75 h, 1 µM", "setting": "in vitro [6]", "value": 95, "unit": "mL/min/kg"}, {"measurement": "logP", "setting": "[7]", "value": 5.33}, {"measurement": "inhibition", "setting": "[8]", "value": 23, "unit": "%"}, {"measurement": "CLhep predicted at 0.75 h, 1 µM", "setting": "in vitro [9]", "value": 46, "unit": "mL/min/kg"}, {"measurement": "CLint scaled at 0.75 h, 1 µM", "setting": "in vitro [10]", "value": 10.8, "unit": "mL/min/kg"}, {"measurement": "inhibition at 0.75 µM", "setting": "[11]", "value": 66, "unit": "%"}, {"measurement": "t1/2", "setting": "[12]", "value": 0.5, "unit": "h"}]}]}
